Results from ChEMBL document CHEMBL2169845 (J Med Chem, 2012).
Each block holds one compound with its values, some of them ahead of it. Calls of active or inactive are those of the source. No cut-off for these calls is given here.

What was measured:
[1] = Inhibition of c-terminally truncated N-terminal 8xHis-tagged human Bcl-xL deletion mutant expressed in Escherichia coli BL21 (DE3) after 2 hrs by fluorescence polarization assay
[2] = tested on: NCI-H146; assay: Induction of apoptosis in human NCI-H146 cells assessed as PARP cleavage at 30 nM after 24 hrs by Western blot analysis; format: functional, cell-based
Method in brief: (§1)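 H146 cells treated for 24 hr, then lysed on ice for 20 min in RIPA buffer with PMSF and protease inhibitors. Cleared lysates normalized by protein assay and run on 4–20% SDS-PAGE, then blotted to PVDF. Probed with rabbit antibodies to PARP and caspase-3 (cleaved forms detected), GAPDH as loading control, with HRP chemiluminescence detection.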

[3] = tested on: NCI-H146; assay: Induction of apoptosis in human NCI-H146 cells assessed as caspase 3 activation at 30 nM after 24 hrs by Western blot analysis; format: functional, cell-based; method in brief: as §1
[4] = tested on: NCI-H146; assay: Induction of apoptosis in human NCI-H146 cells assessed as cell viability after 24 hrs by trypan blue exclusion assay; format: functional, cell-based
Method in brief: (§2)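 H146 cells exposed to a range of compound concentrations for 24 hr, then harvested and stained with trypan blue. Cells staining blue or looking morphologically unhealthy were scored as dead. At least 100 cells counted per sample.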

[5] = tested on: NCI-H146; assay: Induction of apoptosis in human NCI-H146 cells assessed as cell viability at 30 to 100 nM after 24 hrs by trypan blue exclusion assay; format: functional; method in brief: as §2
[6] = biological target: T1, Apoptosis regulator Bcl-2 (Homo sapiens, UniProt P10415)
T1 sequence (P10415 whole entry): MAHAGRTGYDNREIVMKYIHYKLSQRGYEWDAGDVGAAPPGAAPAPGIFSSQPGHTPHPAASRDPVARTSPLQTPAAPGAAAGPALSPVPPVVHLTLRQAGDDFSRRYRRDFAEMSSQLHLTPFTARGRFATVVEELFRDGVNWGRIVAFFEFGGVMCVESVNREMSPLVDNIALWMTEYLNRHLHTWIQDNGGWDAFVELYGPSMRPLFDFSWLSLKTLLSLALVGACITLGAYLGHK

[7] = biological target: T1, Apoptosis regulator Bcl-2; assay: Inhibition of N-terminal 6xHis-tagged human Bcl-2 expressed in Escherichia coli BL21 (DE3) after 2 hrs by fluorescence polarization assay
[8] = Cytotoxicity against human NCI-H146 cells assessed as growth inhibition after 4 days by WST-8 assay; format: functional, cell-based; conditions: NCI-H146, 96 h
[9] = tested on: NCI-H1417; assay: Cytotoxicity against human H1417 cells assessed as growth inhibition after 4 days by WST-8 assay; format: functional, cell-based; conditions: NCI-H1417, 96 h

Compound: Cc1c(C(=O)NCCCN2CCN(C)CC2)c(-c2cccc(N3CCN(c4ccc(NS(=O)(=O)c5ccccc5)cc4)CC3)c2)c(-c2ccc(Cl)cc2)n1C
IC50 [1]: 3730 nM

Compound: CC1(C)CCC(c2ccc(Cl)cc2)=C(CN2CCN(c3ccc(C(=O)NS(=O)(=O)c4ccc(N[C@H](CCN5CCOCC5)CSc5ccccc5)c(S(=O)(=O)C(F)(F)F)c4)cc3)CC2)C1 [NAVITOCLAX]
Activity [2]: Active
Activity [3]: Active
Activity [4]: Dose-dependent effect
Activity [5]: >50%

Compound: Cc1c(C(=O)NCCCN2CCN(C)CC2)c(-c2cccc(N3CCN(c4ccc(NS(=O)(=O)c5cccc(F)c5)cc4)CC3)c2)c(-c2ccc(Cl)cc2)n1C
IC50 [1]: 1310 nM

Compound: COc1cccc(S(=O)(=O)Nc2ccc(N3CCN(c4cccc(-c5c(C(=O)NCCCN6CCN(C)CC6)c(C)n(C)c5-c5ccc(Cl)cc5)c4)CC3)cc2)c1
IC50 [1]: 2160 nM

Compound: Cc1c(C(=O)O)c(-c2cccc(N3CCN(c4ccc(NS(=O)(=O)c5ccc(N[C@H](CCN(C)C)CSc6ccccc6)c([N+](=O)[O-])c5)cc4)CC3)c2)c(-c2ccc(Cl)cc2)n1C
Ki [6]: < 1 nM

Compound: CCOc1cccc(S(=O)(=O)Nc2ccc(N3CCN(c4cccc(-c5c(C(=O)NCCCN6CCN(C)CC6)c(C)n(C)c5-c5ccc(Cl)cc5)c4)CC3)cc2)c1
IC50 [1]: 3650 nM

Compound: Cc1c(C(=O)NCCCN2CCN(C)CC2)c(-c2cccc(N3CCN(c4ccc(NS(=O)(=O)c5cccc(S(C)(=O)=O)c5)cc4)CC3)c2)c(-c2ccc(Cl)cc2)n1C
IC50 [1]: 1920 nM

Compound: Cc1cccc(S(=O)(=O)Nc2ccc(N3CCN(c4cccc(-c5c(C(=O)NCCCN6CCN(C)CC6)c(C)n(C)c5-c5ccc(Cl)cc5)c4)CC3)cc2)c1
IC50 [1]: 1990 nM

Compound: Cc1c(C(=O)NCCCN2CCN(C)CC2)c(-c2cccc(N3CCN(c4ccc(NS(=O)(=O)c5cccc(S(=O)(=O)C6CC6)c5)cc4)CC3)c2)c(-c2ccc(Cl)cc2)n1C
IC50 [1]: 1040 nM

Compound: Cc1c(C(=O)NCCCN2CCN(C)CC2)c(-c2cccc(N3CCN(c4ccc(NS(=O)(=O)c5cccc(OC(F)(F)F)c5)cc4)CC3)c2)c(-c2ccc(Cl)cc2)n1C
IC50 [1]: 1650 nM

Compound: CCc1cccc(S(=O)(=O)Nc2ccc(N3CCN(c4cccc(-c5c(C(=O)NCCCN6CCN(C)CC6)c(C)n(C)c5-c5ccc(Cl)cc5)c4)CC3)cc2)c1
IC50 [1]: 1950 nM

Compound: Cc1c(C(=O)NCCCN2CCN(C)CC2)c(-c2cccc(N3CCN(c4ccc(NS(=O)(=O)c5cccc(OC(C)C)c5)cc4)CC3)c2)c(-c2ccc(Cl)cc2)n1C
IC50 [1]: 1050 nM

Compound: CN(C)CC[C@H](CSc1ccccc1)Nc1ccc(S(=O)(=O)NC(=O)c2ccc(N3CCN(Cc4ccccc4-c4ccc(Cl)cc4)CC3)cc2)cc1[N+](=O)[O-] [ABT 737]
Activity [4]: Dose-dependent effect
Activity [5]: >50%

Compound: Cc1c(C(=O)NCCCN2CCN(C)CC2)c(-c2cccc(N3CCN(c4ccc(NS(=O)(=O)c5cccc(Cl)c5)cc4)CC3)c2)c(-c2ccc(Cl)cc2)n1C
IC50 [1]: 1060 nM

More lines, in order of falling IC50 [1], values ahead:

IC50 [1]: 954 nM
Compound: CCS(=O)(=O)c1cccc(S(=O)(=O)Nc2ccc(N3CCN(c4cccc(-c5c(C(=O)NCCCN6CCN(C)CC6)c(C)n(C)c5-c5ccc(Cl)cc5)c4)CC3)cc2)c1

IC50 [1]: 744 nM
Compound: Cc1c(C(=O)NCCCN2CCN(C)CC2)c(-c2cccc(N3CCN(c4ccc(NS(=O)(=O)c5cccc(C(C)(C)C)c5)cc4)CC3)c2)c(-c2ccc(Cl)cc2)n1C

IC50 [1]: 499 nM
Compound: Cc1c(C(=O)NCCCN2CCN(C)CC2)c(-c2cccc(N3CCN(c4ccc(NS(=O)(=O)c5cccc(Br)c5)cc4)CC3)c2)c(-c2ccc(Cl)cc2)n1C

IC50 [1]: 131 nM
Compound: Cc1c(C(=O)NCCCN2CCN(C)CC2)c(-c2cccc(N3CCN(c4ccc(NS(=O)(=O)c5cccc([N+](=O)[O-])c5)cc4)CC3)c2)c(-c2ccc(Cl)cc2)n1C

Ki [6]: 4.6 nM
IC50 [1]: 21.8 nM
IC50 [7]: 18.6 nM
Compound: Cc1c(C(=O)O)c(-c2cccc(N3CCN(c4ccc(NS(=O)(=O)c5ccc(N[C@H](CCN6CCC(C)(O)CC6)CSc6ccccc6)c(S(=O)(=O)C(F)(F)F)c5)cc4)CC3)c2)c(-c2ccc(Cl)cc2)n1C
IC50 [8]: 171 nM
IC50 [9]: 179 nM

Ki [6]: 1.7 nM
IC50 [1]: 16.5 nM
IC50 [7]: 7.5 nM
Compound: Cc1c(C(=O)O)c(-c2cccc(N3CCN(c4ccc(NS(=O)(=O)c5ccc(N[C@H](CCN6CCC6)CSc6ccccc6)c(S(=O)(=O)C(F)(F)F)c5)cc4)CC3)c2)c(-c2ccc(Cl)cc2)n1C
IC50 [8]: 86 nM
IC50 [9]: 126 nM

Ki [6]: 3.8 nM
IC50 [1]: 12.1 nM
IC50 [7]: 15.6 nM
Compound: Cc1c(C(=O)O)c(-c2cccc(N3CCN(c4ccc(NS(=O)(=O)c5ccc(N[C@H](CCN6CCCCC6)CSc6ccccc6)c(S(=O)(=O)C(F)(F)F)c5)cc4)CC3)c2)c(-c2ccc(Cl)cc2)n1C
IC50 [8]: 133 nM
IC50 [9]: 171 nM

Ki [6]: 14.1 nM
IC50 [1]: 10.8 nM
IC50 [7]: 55.2 nM
Compound: Cc1c(C(=O)O)c(-c2cccc(N3CCN(c4ccc(NS(=O)(=O)c5ccc(N[C@H](CCN6CCOCC6)CSc6ccccc6)c(S(=O)(=O)C(F)(F)F)c5)cc4)CC3)c2)c(-c2ccc(Cl)cc2)n1C

Ki [6]: 1.8 nM
IC50 [1]: 10.7 nM
IC50 [7]: 8.3 nM
Compound: Cc1c(C(=O)O)c(-c2cccc(N3CCN(c4ccc(NS(=O)(=O)c5ccc(N[C@H](CCN6CCCC6)CSc6ccccc6)c(S(=O)(=O)C(F)(F)F)c5)cc4)CC3)c2)c(-c2ccc(Cl)cc2)n1C
IC50 [8]: 87 nM
IC50 [9]: 106 nM

Ki [6]: 1.7 nM
IC50 [1]: 10.5 nM
IC50 [7]: 7.7 nM
Compound: Cc1c(C(=O)O)c(-c2cccc(N3CCN(c4ccc(NS(=O)(=O)c5ccc(N[C@H](CCN6CC(O)C6)CSc6ccccc6)c(S(=O)(=O)C(F)(F)F)c5)cc4)CC3)c2)c(-c2ccc(Cl)cc2)n1C
IC50 [8]: 241 nM
IC50 [9]: 299 nM

Ki [6]: 7.5 nM
IC50 [1]: 8.2 nM
IC50 [7]: 30.1 nM
Compound: CCCn1c(C)c(C(=O)O)c(-c2cccc(N3CCN(c4ccc(NS(=O)(=O)c5ccc(N[C@H](CCN6CCC(O)CC6)CSc6ccccc6)c(S(=O)(=O)C(F)(F)F)c5)cc4)CC3)c2)c1-c1ccc(Cl)cc1
IC50 [8]: 128 nM
IC50 [9]: 105 nM

Ki [6]: 20 nM
IC50 [1]: 6.3 nM
IC50 [7]: 78.2 nM
Compound: CCCCn1c(C)c(C(=O)O)c(-c2cccc(N3CCN(c4ccc(NS(=O)(=O)c5ccc(N[C@H](CCN6CCC(O)CC6)CSc6ccccc6)c(S(=O)(=O)C(F)(F)F)c5)cc4)CC3)c2)c1-c1ccc(Cl)cc1
IC50 [8]: 128 nM
IC50 [9]: 97 nM

Ki [6]: 2.1 nM
IC50 [1]: 5.1 nM
IC50 [7]: 9.2 nM
Compound: Cc1c(C(=O)O)c(-c2cccc(N3CCN(c4ccc(NS(=O)(=O)c5ccc(N[C@H](CCN(C)C)CSc6ccccc6)c(S(=O)(=O)C(F)(F)F)c5)cc4)CC3)c2)c(-c2ccc(Cl)cc2)n1C
